Compounds with a hit are over-represented: about 4.1% of the library has one in this group of screens.
KCNQ1 act: human KCNQ1 channel potentiation or activation | B-score at 10 µM | P51787 | AID 2648 | 310,000 compounds, 0.35% hits | CHO-K1 KCNQ1, thallium flux FluxOR fluorescence; active compounds read high;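 active = fluorescence ratio B-score, a plate-corrected score, at least three library SD, with initial intensity B-score within 5 SD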
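Assay system: stable KCNQ1 CHO-K1 line; medium: assay buffer, equal DMSO in all wells; timing: 90 min dye loading and 20 min compound exposure, both at room temperature; technique: kinetic FluxOR thallium fluorescence, 10-s 1-Hz baseline, 110-s post-stimulus read; read-out basis: B score of baseline-normalized fluorescence ratio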
Cl transport mod: modulates chloride dependent transport by human KCC2 | AID 1456 | 190,000 compounds, 2.2% hits | KCC2 cells, thallium flux FluoZin-2 fluorescence | B-score of Tl+ flux slope (higher = more flux/activation; lower = inhibition) at 10 µM;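 active = thallium flux slope and its plate-corrected score both differing from the plate sample mean at a set confidence after two filtering rounds, in either direction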;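 also: slope of fluorescence scaled to starting intensity during 10 to 20 s after thallium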
KCNK9 inh: inhibitors of human KCNK9 two-pore domain potassium channel; HEK293 KCNK9, FluxOR thallium flux fluorescence; active compounds read low; B-score at 10 µM; 310,000 compounds, 1.2% hits;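 active = ratio B-score over 3 SD below the library mean, with starting fluorescence within 5 SD of its mean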;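 also: negative B-score means less thallium flux so channel inhibition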
KCNQ1 inh: human KCNQ1 channel inhibition; P51787; CHO-K1 KCNQ1, FluxOR thallium flux fluorescence; active compounds read high; B-score at 10 µM; 310,000 compounds, 1.3% hits; AID 2642;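 active = compounds whose thallium flux B-score, printed positive for inhibition, exceeds three library SD while starting fluorescence stays within three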;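 also: channel opened by potassium depolarization with thallium stimulus after 20 min compound exposure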
KCNK3 inh: human KCNK3 channel inhibition, primary screen; 340,000 compounds, 0.84% hits; CHO-KCNK3 thallium flux, FluxOR fluorescence; active compounds read low; B-score at 10 µM;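 active = B-score under library mean minus 4 SD, starting fluorescence ratio at most library mean plus 5 SD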;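 also: more negative B-score means stronger inhibition of thallium flux through KCNK3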
Target sequence (O14649 whole entry, looked up): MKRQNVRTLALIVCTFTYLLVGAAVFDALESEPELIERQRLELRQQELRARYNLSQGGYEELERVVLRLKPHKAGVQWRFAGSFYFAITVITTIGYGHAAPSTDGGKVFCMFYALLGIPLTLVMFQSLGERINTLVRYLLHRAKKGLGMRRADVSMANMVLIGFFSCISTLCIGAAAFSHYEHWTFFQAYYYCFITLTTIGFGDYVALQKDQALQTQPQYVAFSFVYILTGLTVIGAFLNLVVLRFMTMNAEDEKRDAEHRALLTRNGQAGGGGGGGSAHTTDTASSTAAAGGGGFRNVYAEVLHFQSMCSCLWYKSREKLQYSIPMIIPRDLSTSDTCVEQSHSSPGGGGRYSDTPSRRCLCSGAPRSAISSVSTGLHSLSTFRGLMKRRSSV
hERG protect: shields human hERG channel from block by proarrhythmic agents; AID 1511; CHO-hERG, FluxOR thallium flux, dofetilide IC70 present; activation (rescue from dofetilide block), less the hit threshold, % at 10 µM; 310,000 compounds, 0.51% hits; Q12809;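 active = activation above the mean of controls blocked by dofetilide plus 5 SD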;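 also: thallium influx through hERG after potassium depolarization seen as dye fluorescence rise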
KCNK9 inh conf: confirmation of human KCNK9 potassium channel inhibitors | shares compounds with KCNK9 inh | HEK293 KCNK9 cells, FluxOR thallium flux fluorescence | inhibition, % at 10 µM | 4,900 compounds, 43% hits | AID 492992;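 active = thallium signal inhibited by more than 5 SD of the compound-free buffer control wells, on both duplicate plates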
Kir2-1 spec: tests whether KCNK9 modulators also affect mouse Kir2.1. shares compounds with KCNK9 inh. Kir2.1 cells, FluxOR thallium flux fluorescence. inhibition, % at 10 µM. 4,900 compounds, 4% hits. AID 492993;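 active = thallium signal drop more than 5 SD beyond the mean of the no-compound control wells, seen in both duplicate plates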;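 also: signal is fluorescence rise after thallium addition divided by baseline fluorescence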
KCNK9 uninduced: non-induced cell nonspecific activity of KCNK9 modulators. AID 492997. inhibition, % at 10 µM. shares compounds with KCNK9 inh. 4,900 compounds, 40% hits. non-induced KCNK9-HEK293, FluxOR thallium flux;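 active = thallium signal drop beyond 5 SD of the untreated control mean, on both duplicate plates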
Hits are given with their value; - = inactive; . = no result shown.

SMILES	KCNQ1 act	Cl transport mod	KCNK9 inh	KCNQ1 inh	KCNK3 inh	hERG protect	KCNK9 inh conf	Kir2-1 spec	KCNK9 uninduced
Cc1c(Cl)ccc2sc(NC(=O)c3ccco3)nc12	-	.	-	-	-	-	.	.	.
COc1ccc(/C=N/NC(=O)CSc2nnc(CCCc3ccc(OC)c(C)c3)o2)cc1	-	-	-	-	-	-	-	-	-
Cc1ccc(CN2CCN(/N=C/c3ccc(C)s3)CC2)c(C)c1	-	-	-	-	-	-	-	-	-
CCN1C[C@@H]2[C@@H]3C(=O)N(C)C(=O)[C@@H]3[C@](Cc3ccccc3)(C1=O)N2C(=O)c1ccc(Cl)cc1	.	.	.	.	-	.	.	.	.
CCOC(=O)C1=C(CSc2nc(C)cc(C)c2C#N)OC(N)=C(C#N)C1c1cccs1 (stereo not drawn)	.	-	.	.	.	.	.	.	.
COC(=O)COc1cc(OCC(=O)OC)c2c(C)c(Cl)c(=O)oc2c1	-	-	-	-	-	-	.	.	.
Cc1ccc(NC(=O)CSCC(=O)NCCc2ccccc2)c(C)c1	.	.	.	.	-	.	.	.	.
Brc1ccc(N=Nc2ccc3ccccc3n2)cc1	-	-	-10.5	-	-	-	42.0%	-	82.0%
Cc1ccc(C)c(-c2cc(C(=O)N/N=C/c3cccnc3)c3ccccc3n2)c1	-	.	-12.9	-	-9.95	-	53.5%	-	31.5%
COc1ccc(S[C@@H](CCN2CC[C@H](O)CCC2=O)c2ccccc2)cc1	.	.	.	.	-	.	.	.	.
O=C(Nc1ccc(OC(F)F)c(Cl)c1)C(c1ccccc1)c1ccccc1	-	-	-10	-	-	-	25%	-	41%
CN(C)S(=O)(=O)c1ccc(S(=O)(=O)N2CCCC(C(=O)NC3CCCC3)C2)cc1 (stereo not drawn)	-	.	-	-	-	-	.	.	.
Cc1cc(C)c2c(=O)n(CC(=O)NC3CCCC3)sc2n1	-	-	-	-	-	-	.	.	.
O=C(CSc1nnc(CNC(=O)c2ccco2)o1)Nc1cccc(F)c1	-	.	-	-	-	-	.	.	.
Cc1cccc(NC(=S)NC(=O)c2ccc(-c3ccccc3)cc2)n1	-	.	-11.4	-	-	-	-	-	-
COc1ccc(CN(C)S(=O)(=O)c2nnc(NC(=O)c3cccc(F)c3)s2)cc1	-	.	-	-	-	-	.	.	.
CCOC(=O)C1CCCN(Cc2cc(=O)oc3cc(C)c(C(C)C)cc23)C1 (stereo not drawn)	-	-	-9.2	-	-	-	52%	-	42%
COC(=O)c1cc(=O)n(Cc2ccc(OC)cc2)c(=NCc2ccc(OC)cc2)s1	-	-	-	-	-	-	-	-	-
Oc1c(CN2CCOCC2)cc(CN2CCOCC2)c(O)c1CN1CCOCC1	.	.	.	.	-	.	.	.	.
Cc1cccc(CN2CCCC(C(=O)N3CCc4ccccc4C3)C2)c1 (stereo not drawn)	-	-	-	-	-	-	-	-	-
O=C(NCCCN1CCOCC1)c1sc2cc(Cl)ccc2c1Cl	-	-	-	-	-	-	.	.	.
Cc1ccc(/C=N/NC(=O)CSc2nc3ccccc3n2Cc2ccc(Cl)cc2)o1	-	-	-21.2	-	-	-	62.5%	-	50.5%
CC(C)Cn1c(N)c(C(=O)COC(=O)CCc2nc3ccccc3c(=O)[nH]2)c(=O)n(C)c1=O	.	.	.	.	-	.	.	.	.
O=c1c2ccccc2nc(SCc2cccc(F)c2)n1Cc1ccco1	-	.	-16	-	-	-	55%	-	54%
Cc1cc(C)c(S(=O)(=O)N2CCN(c3ccc([N+](=O)[O-])c(NCC4CCCO4)c3)CC2)c(C)c1 (stereo not drawn)	-	-	-	-	-	-	.	.	.
SMILES	KCNQ1 act	Cl transport mod	KCNK9 inh	KCNQ1 inh	KCNK3 inh	hERG protect	KCNK9 inh conf	Kir2-1 spec	KCNK9 uninduced
CCOC(=O)[C@@H]1[C@H]2COc3ccccc3[C@H]2N2C(=O)N(c3ccc(C(F)(F)F)cc3)C(=O)[C@]12C	-	.	-8.64	-	-	-	52.5%	-	34.0%
Cc1cccc(C(=O)NCC(=O)NNC(=O)c2ccccc2O)c1	-	.	-	-	-	-	.	.	.
Cc1nn(-c2ccccc2)c(Cl)c1/C=C1/C(=N)N2N=C(C(C)C)SC2=NC1=O	-	-	-	-	-	-	.	.	.
CC1=NN(Cc2c(C)nn(Cc3ccccc3)c2C)C(C)(C)C1	-	-	-	-	-	-	.	.	.
CCN(C[C@H]1N[C@@](C)(C(=O)OC)[C@H]2C(=O)N(Cc3ccccc3)C(=O)[C@@H]12)C(=O)c1ccc(C)cc1	.	.	.	.	-	.	.	.	.
CCOC(=O)c1cnn(-c2ccccc2)c1-n1cccc1C(=O)C(=O)Nc1ccccc1C(F)(F)F	-	-	-13.5	-	-	-	43.0%	-	54.0%
CC(NC(=O)c1cc2cc(Br)ccc2oc1=N)c1ccccc1 (stereo not drawn)	-	.	-	-	-	-	-	-	-
COc1ccccc1OCCOCCOc1ccccc1Cl	-	-	-	-	-	-	-	-	-
COc1ccc(C(=O)COc2ccc(F)cc2)c(O)c1	-	-	-	-	-	-	.	.	.
Cc1ccc(C(=O)N(c2ccccc2)C2CC(C)N(C(=O)c3ccco3)c3ccccc32)cc1 (stereo not drawn)	-	.	-	-	-	-	-	-	-
O=C(NC(=S)N1CCN(c2ccc([N+](=O)[O-])cc2)CC1)c1ccccc1F	-	-	-	-	-	-	.	.	.
COc1ccc(OC)c(NC(=O)COc2coc(CN3CCc4ccccc43)cc2=O)c1	-	.	-	-	-	-	.	.	.
Cc1ccc(C(=O)O)cc1NC(=S)NC(=O)c1ccc(-c2ccc(Cl)cc2)o1	-	-	-	-	-	-	.	.	.
COc1ccccc1/C=C/c1nc(S(=O)(=O)c2ccccc2)c(N(C)C)o1	-	.	-10.7	-	-	-	53.0%	-	28.5%
Cc1ccc(CSc2sc(C(=O)c3ccccc3)c(N)c2C#N)cc1	-	-	-9	-	-	-	36%	-	42%
COc1ccc(C2C=C(Nc3ccccc3)C(=O)N2c2ccccc2)cc1OC (stereo not drawn)	-	-	-11	-	-	-	62%	-	34%
COc1ccccc1C(CNC(=O)CN1C(=O)NC(C)(c2ccc3ccccc3c2)C1=O)N1CCCC1 (stereo not drawn)	.	.	.	.	-	.	.	.	.
COc1ccc2ccccc2c1CNC(C)c1ccccc1 (stereo not drawn)	-	.	-	-	-	-	-	-	-
O=C(Nc1cccc(Cl)c1)N(CCN1CCOCC1)Cc1cccc(Cl)c1	-	-	-12	6	-11	-	54%	-	34%
C=C(C)Cn1c(=O)c2c(nc3n2CCCN3CCc2ccccc2)n(C)c1=O	-	.	-	-	-	-	.	.	.
CCN(CC)CCNC(=S)Nc1ccc2nc(N3CCCC3)cc(C)c2c1	-	-	-9.4	-	-	-	-	-	-
NC(=O)c1ccsc1NC(=O)COC(=O)c1ccccn1	.	.	.	.	-	.	.	.	.
